Usually Km stands for the concentration of substrate that gives half-maximal velocity.

This is an account of results in PMC8233206 (The Journal of Biological Chemistry, 2021).

For series [1] the following is noted: mice; injection of 80 mM hyperpolarized solution; cited from earlier work.
For series [2] the following is noted: humans; 230 mM at 5 ml/s injection rate; cited from earlier work.
For the next series, the target named is bovine heart LDH (Bos taurus, UniProt Q5E9B1). The series can be described thus: LDH coupled-enzyme kinetic assay. It counts as biochemical.
Series [3] addresses purified human recombinant LDHA (Homo sapiens, UniProt P00338). The series can be described thus: LDH coupled-enzyme kinetic assay. The class given is biochemical.
Another series addresses human recombinant LDHB (Homo sapiens, UniProt P07195). The series can be described thus: LDH coupled-enzyme kinetic assay. It counts as biochemical.
Series [4] concerns LDH in extracts from Panc03.27 cells. As to the kind of experiment: LDH enzyme kinetics in cell extracts. It counts as biochemical, human. The following applies: Panc03.27 cell extract. The method in brief: (§1)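 Cells washed in ice-cold PBS, lysed in ice-cold LDH assay lysis buffer, protein measured by Coomassie. Extract mixed with Tris/NaCl/NADH buffer and Tris/NaCl/pyruvate (0–30 mM). Plate shaken 30 s, then A340 read five times at 30-s intervals; initial velocities from NADH oxidation. Enzyme-free and pyruvate-free controls run. Vmax, Vpeak, apparent Km and Ki from biphasic curve fits. Triplicate, three independent experiments; mean ± SE.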

In series [5] the test system is LDH in extracts from Mia Paca-2 cells. The series can be described thus: LDH enzyme kinetics in cell extracts. The class given is biochemical, human. The following applies: Mia Paca-2 cell extract. The method, boiled down:
as §1

Series [6] concerns LDH in extracts from QGP1 cells. As to the kind of experiment: LDH enzyme kinetics in cell extracts. The class given is biochemical, human. The following applies: QGP1 cell extract. The method in brief: as §1
Series [7] deals with LDH in extracts from MDA-MB-231 cells. As to the kind of experiment: LDH enzyme kinetics in cell extracts. It counts as biochemical, human. The following applies: MDA-MB-231 cell extract. The method in brief: as §1
Series [8] relates to LDH in extracts from HPNE cells. The series can be described thus: LDH enzyme kinetics in cell extracts. It counts as biochemical, human. The following applies: HPNE cell extract. The method in brief: as §1
A further series concerns Panc03.27 cells. As to the kind of experiment: Seahorse XF glycolysis stress assay, glucose-induced ECAR. The class given is cell-based, human. The method, boiled down: (§2)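 Seeded 48 h before in growth medium (1.5 × 10⁴ Panc03.27, MDA-MB-231, HPNE; 1.2 × 10⁴ Mia Paca-2; 2.0 × 10⁴ QGP1). MCT1/2 inhibitor 0.5 μM or DMSO added 4 h pre-assay. Medium: DMEM without NaHCO₃, 2 mM glutamine, 5 mM glucose, pH 7.4. Injected in order: 2 mM sodium pyruvate, 10 mM glucose, 2 μM oligomycin, 50 mM 2-DG. Glucose-induced/baseline ECAR ratio, normalized to Hoechst cell counts and 0 mM pyruvate; three experiments.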

A further series relates to Mia Paca-2 cells. The description is as above. It counts as cell-based, human. The method in brief: as §2
The next series relates to QGP1 cells. The description is as above. It counts as cell-based, human. The method, boiled down: as §2
The next series relates to MDA-MB-231 cells. The description is as above. The class given is cell-based, human. The method, boiled down: as §2
The test system of another series is HPNE cells. The description is as above. It counts as cell-based, human. The method, boiled down:
as §2

The mark [9] stands for this setting: LDH bovine heart, pyruvate 0–30 mM.
The mark [10] stands for this setting: read-out: Ki (apparent, substrate inhibition).
[11] abbreviates: 2 mM sodium pyruvate, medium with 5 mM glucose, DMSO control.
The mark [12] stands for this setting: 0.5 μM AZD3965 pretreatment 4 h, 5 mM glucose, vs DMSO control.

Like-named read-outs stand apart in the source and are kept apart here. Bounds are passed on as bounds.

Chain of human recombinant LDHB (P07195 whole entry): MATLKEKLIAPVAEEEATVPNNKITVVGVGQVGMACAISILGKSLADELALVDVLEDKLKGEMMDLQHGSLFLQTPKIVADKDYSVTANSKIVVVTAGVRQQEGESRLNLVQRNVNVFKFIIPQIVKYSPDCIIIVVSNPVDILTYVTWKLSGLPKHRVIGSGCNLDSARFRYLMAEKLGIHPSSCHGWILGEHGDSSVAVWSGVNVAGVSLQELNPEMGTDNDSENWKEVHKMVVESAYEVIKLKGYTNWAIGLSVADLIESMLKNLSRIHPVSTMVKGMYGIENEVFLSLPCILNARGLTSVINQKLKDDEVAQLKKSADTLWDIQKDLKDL
Chain of bovine heart LDH (Q5E9B1 2-334): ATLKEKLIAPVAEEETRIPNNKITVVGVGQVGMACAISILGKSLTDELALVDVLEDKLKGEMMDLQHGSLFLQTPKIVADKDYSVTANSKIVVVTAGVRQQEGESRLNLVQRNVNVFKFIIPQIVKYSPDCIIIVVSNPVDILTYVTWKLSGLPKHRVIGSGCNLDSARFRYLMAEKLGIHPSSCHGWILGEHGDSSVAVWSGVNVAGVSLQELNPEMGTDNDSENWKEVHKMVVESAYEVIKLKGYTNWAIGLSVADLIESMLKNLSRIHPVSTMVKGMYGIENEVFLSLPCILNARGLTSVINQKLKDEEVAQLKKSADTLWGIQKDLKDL

For the compound `CC(=O)[13C](=O)O` [[1-^13C]pyruvate], the Blood pyruvate concentration in series [1] is around 8 mM; in series [2], at least 2 mM.
Regarding `CC(=O)C(=O)O` [pyruvate], the Ki at bovine heart LDH was 1.75 ± 0.11 mM; in series [3] it was 5.33 ± 0.49 mM; on human recombinant LDHB, 2.88 ± 0.4 mM; in series [4] (setting [10]) it was 2.33 ± 0.21 mM; in series [5] (setting [10]) it was 4.26 ± 0.32 mM; in series [6] (setting [10]) it was 3.42 ± 0.25 mM. The Ki worked out at 3.39 ± 0.5 mM in [7] (setting [10]) and 2.67 ± 0.2 mM in series [8] (setting [10]). The “Vmaz (maximal initial velocity from activation curve fit)” value is listed as 3.23 ± 0.10 ΔAbs/s∗10^−3/μg protein on bovine heart LDH (setting [9]); 1.00 ± 0.04 ΔAbs/s∗10^−3/μg protein in series [3] (rLDHA, pyruvate 0–30 mM); 1.00 ± 0.05 ΔAbs/s∗10^−3/μg protein on human recombinant LDHB (rLDHB, pyruvate 0–30 mM); 2.00 ± 0.07 ΔAbs/s∗10^−3/μg protein in [4]; 0.88 ± 0.03 ΔAbs/s∗10^−3/μg protein in series [5]; 1.85 ± 0.05 ΔAbs/s∗10^−3/μg protein in series [6]. Also, the entries for the “Vmaz (maximal initial velocity from activation curve fit)” value in [7] and in series [8] were 2.98 ± 0.17 ΔAbs/s∗10^−3/μg protein and 2.71 ± 0.08 ΔAbs/s∗10^−3/μg protein, respectively. For the same compound, the “Vpeak (peak initial velocity of the biphasic curve fit)” value on bovine heart LDH (setting [9]) was 2.08 ΔAbs/s∗10^−3/μg protein; in series [3] (rLDHA, pyruvate 0–30 mM), 0.75 ΔAbs/s∗10^−3/μg protein; at human recombinant LDHB (rLDHB, pyruvate 0–30 mM) it was 0.75 ΔAbs/s∗10^−3/μg protein; in [4] it was 1.56 ΔAbs/s∗10^−3/μg protein; in [5], 0.66 ΔAbs/s∗10^−3/μg protein; in series [6], 1.42 ΔAbs/s∗10^−3/μg protein. Also, the “Vpeak (peak initial velocity of the biphasic curve fit)” value in [7] is on record as 2.20 ΔAbs/s∗10^−3/μg protein; in [8], 1.98 ΔAbs/s∗10^−3/μg protein. For the same compound, the Km in series [4] (read-out: Km (apparent)) was determined as 50 µM; in series [5] (read-out: Km (apparent)), 110 ± 10 µM; in series [6] (read-out: Km (apparent)) it was 80 ± 10 µM; in [7] (read-out: Km (apparent)), 100 ± 20 µM; in series [8] (read-out: Km (apparent)), 90 ± 10 µM. The “Decrease of glucose-stimulated ECAR” value with Panc03.27 cells (setting [11]) is reported as above 30%; with Mia Paca-2 cells (setting [11]) it was above 30%; in the series with QGP1 cells (setting [11]) it was above 30%; in the series on MDA-MB-231 cells (setting [11]), above 30%; in the series on HPNE cells (setting [11]), “less than 10%”.
Regarding `Cc1[nH]nc(C(F)(F)F)c1Cc1sc2c(c1C(=O)N1C[C@](C)(O)CO1)c(=O)n(C)c(=O)n2C(C)C` [AZD3965, reference compound], the “Effect on 2 mM pyruvate-induced inhibition of glucose-stimulated ECAR” value in the series with Panc03.27 cells (setting [12]) was “blocked”; with Mia Paca-2 cells (setting [12]), “blocked”; in the series with QGP1 cells (setting [12]) it was “blocked”; in the series with MDA-MB-231 cells (setting [12]), “no significant effects”; in the series with HPNE cells (setting [12]) it was “blocked”.
